Shown are actives, neighbours in structure and some others; about 2.7% of the full set was active somewhere.
HTR2A ag: mouse HTR2A agonism via beta-arrestin recruitment; activation, % at 7.6 µM; P35363; AID 624169; CHO-K1 mHTR2A beta-arrestin complementation, luminescence; percent of 30 µM serotonin response; 360,000 compounds, 0.66% hits;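 active = activation above a run cutoff, the mean activation of all tested compounds plus 3 SD, cut at about 14% in these data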
Lipid droplet: modulators of hepatic lipid droplet formation; AML12 mouse hepatocytes, oleate lipid droplets, BODIPY imaging; inhibition, % at 6.5 µM; 240,000 compounds, 0.4% hits; AID 1656;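 active = lipid droplet intensity inhibited by at least 50%, with more than 500 cells counted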
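Technique: fluorescence imaging, 20x objective, two fields per well / Assay system: AML12 hepatocytes (mouse) / Measure: % inhibition of lipid droplet signal / Doses: 6.5 µM single-point dosing / Incubation: overnight exposure / Reagent: 100 µM oleic acid challenge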
PREPL inh: human PREPL enzyme inhibition. AID 2751. inhibition, % at 5.96 µM. Q4J6C6. 320,000 compounds, 0.68% hits. recombinant PREPL, fluorescence polarization activity-based probe; in the data active = inhibition above about 43%
MC4R barr agon: agonists of human melanocortin 4 receptor (MC4R) beta-arrestin; 360,000 compounds, 0.98% hits; activation, % at 8.9 µM; U2OS MC4R beta-arrestin complementation, luminescence; percent of melanotan II response, DMSO zero; AID 540308; P32245;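 active = activation above a per-plate cutoff, the mean activation of sample wells on that plate plus 3 SD, cut at about 8% in these data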
Target sequence (P32245 whole entry, looked up): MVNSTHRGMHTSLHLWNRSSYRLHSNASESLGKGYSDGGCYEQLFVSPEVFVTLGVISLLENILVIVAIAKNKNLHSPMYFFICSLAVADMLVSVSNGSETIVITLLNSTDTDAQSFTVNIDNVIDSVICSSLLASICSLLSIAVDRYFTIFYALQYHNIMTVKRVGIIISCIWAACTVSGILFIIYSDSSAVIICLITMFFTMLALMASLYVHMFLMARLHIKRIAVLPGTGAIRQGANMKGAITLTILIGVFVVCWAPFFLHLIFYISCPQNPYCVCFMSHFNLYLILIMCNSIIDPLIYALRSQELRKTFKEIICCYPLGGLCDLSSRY
NTR1 ag: activates human neurotensin receptor 1. P30989. NTR1-U2OS beta-arrestin-GFP spot imaging, agonist mode. activation, % at 20 µM. 330,000 compounds, 0.17% hits. AID 493036;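 active = activation at or above 40% of the spot to cytoplasm intensity ratio, with at least 20 cells analyzed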
MC4R antag cAMP: blocks human MC4R cAMP signaling; 360,000 compounds, 0.48% hits; inhibition, % at 6.5 µM; MC4R-expressing cells, MTII-stimulated cAMP, LANCE TR-FRET; P32245;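 active = inhibition above its plate's cutoff, the mean of tested wells on that plate plus 3 SD, cut at about 29% in these data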
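System: U2OS cells stably expressing human melanocortin 4 receptor (MC4R). Reagent: Melanotan II challenge after compound preincubation. Doses: 6.5 µM. Times: 30-min compound, 1-h challenge, 1-h detection, room temperature. Measured by: TR-FRET with Eu-cAMP and labeled anti-cAMP, 671 nm. Replicates: singlicate.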
OPRM1 ag: activates human mu opioid receptor in HTR2A counterscreen | shares compounds with HTR2A ag | U2OS OPRM1 beta-arrestin PathHunter, luminescence; DMSO 0%, DAMGO 9.3 µM 100% | activation, % at 9.3 µM | 2,300 compounds, 5.3% hits | AID 624380;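 active = mean activation above the mean of DMSO-only wells plus 3 SD, cut at about 0.5% in these data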
m5-HT2A ag conf: confirmation of mouse HTR2A serotonin receptor agonists | activation, % at 7.6 µM | CHO-K1 PathHunter beta-arrestin recruitment, luminescence; DMSO 0%, 30 µM serotonin 100% | 2,300 compounds, 19% hits | shares compounds with HTR2A ag;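 active = mean activation across triplicates above the hit threshold derived in the original primary screen, cut at about 15% in these data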
A number is an active result; . = inactive; / = not tested or not shown.

SMILES	HTR2A ag	Lipid droplet	PREPL inh	MC4R barr agon	NTR1 ag	MC4R antag cAMP	OPRM1 ag	m5-HT2A ag conf
CN1CCN(c2cc(N3CCN(C(=O)c4ccco4)CC3)c3c4c(onc24)-c2ccccc2C3=O)CC1	.	.	.	.	.	.	/	/
CC(=O)Nc1ccc(S(=O)(=O)NN=CCCc2ccccc2)cc1	.	/	/	.	/	.	/	/
Nc1ccc2nc(-c3ccccc3)[nH]c2c1	15.1	/	.	.	.	.	.	.
COc1cc2sc3cc(NCCCN4CCOCC4)ccc3c(=O)c2cc1OC	.	/	.	.	.	.	/	/
C[C@H]1COC(=O)[C@@H](Cc2ccc(F)cc2)C/C=C\C[C@H](CC(=O)N(CCO)Cc2ccccc2)C(=O)N1	.	/	.	.	.	.	/	/
CCOC(=O)C1CCN(Cc2cnc(Oc3ccc(C(C)(C)C)cc3)s2)CC1	18.7	/	.	.	.	.	.	38.6
CN1CCc2cccc3c2C1Cc1ccc(O)c(O)c1-3 (stereo unspecified)	44.5	.	.	.	.	.	0.6	135.0
COc1ccc(C(=O)Nc2ccc(N3CCN(Cc4ccccc4)CC3)cc2)cc1	.	.	.	.	.	.	/	/
CC(C)C(=O)Nc1c2c(nn1-c1ccc(F)cc1)CSC2	16	.	.	.	.	.	.	.
Cc1onc(-c2c(Cl)cccc2Cl)c1C(=O)N1CCSCC1	.	.	.	.	.	.	/	/
Cc1ccc(-c2ccnc(=S)[nH]2)cc1	15.1	/	.	.	.	.	.	.
CCc1ccc(-c2nc(SCC(=O)N3CCOCC3)n[nH]2)cc1	.	.	.	.	.	.	/	/
COc1ccc(-n2c(C)cc(=O)[nH]c2=O)cc1	18	.	.	.	.	.	.	.
COc1ccc(N2C(=O)CSC2c2cccc(OC)c2OC)cc1 (stereo unspecified)	19	.	.	.	/	.	.	.
O=C(Nc1ccccc1-c1ccccc1)c1cccc(C(F)(F)F)c1	.	.	.	.	.	.	/	/
C[C@@H]1CN([C@@H](C)CO)S(=O)(=O)c2ccc(Br)cc2O[C@@H]1CN(C)S(=O)(=O)c1cn(C)cn1	17.1	/	/	.	/	.	.	.
Cc1cc(CNC(=O)COc2ccccc2)c2ccccc2n1	16	.	/	.	/	.	.	.
CN(C)/C=C/C(=O)c1cc(F)cc(C(F)(F)F)c1	.	.	.	.	.	.	/	/
COc1ccc(C=CC(=O)c2ccc3cc(OC)c(OC)cc3c2)cc1OC	17	/	/	.	/	.	.	.
COc1ccc(N=C2C(=O)N3c4c(cccc42)C(C)=CC3(C)C)cc1	.	.	.	.	.	.	/	/
CCOC(=O)C1=C(CC)Nc2ccccc2N/C1=N\S(=O)(=O)c1ccccc1F	.	/	.	.	.	.	/	/
CC(NCc1cccc(OCc2ccccc2)c1)C(O)c1ccccc1 (stereo unspecified)	.	.	.	.	.	.	/	/
C[C@H]1CN([C@@H](C)CO)S(=O)(=O)c2ccc(Br)cc2O[C@@H]1CN(C)S(=O)(=O)c1ccccc1	.	/	/	.	/	.	/	/
Oc1c(C(c2ccccn2)N2CCCCC2)cc(Cl)c2cccnc12 (stereo unspecified)	22	.	.	.	.	.	.	.
c1ccc(C[C@H]2CN=C(Nc3ccccc3)N2CC2CCCC2)cc1	.	/	/	/	/	/	/	/
Cc1ccn(CCNC(=O)C2CCC(=O)N(CCc3ccc(Cl)cc3)C2)n1 (stereo unspecified)	24	.	.	.	.	.	.	.
CCOC(=O)C1=C(CC)Nc2ccccc2N/C1=N\S(=O)(=O)c1cccc(C(C)=O)c1	20	/	.	.	.	.	.	.
CCn1cc(C(=O)NCCCOC(C)C)c(=O)c2cc(S(=O)(=O)N3CCC(C)CC3)ccc21	.	.	.	.	.	.	/	/
Cc1c(NC(=O)C2CC(c3ccc(F)cc3)=NO2)c(=O)n(-c2ccccc2)n1C (stereo unspecified)	14.6	/	.	.	.	.	.	.

High-throughput results from PubChem.
